KCNK3 block: human KCNK3 channel inhibitors, primary screen, CHO cells, FluxOR thallium flux, B-score; Potassium channel subfamily K member 3 (Homo sapiens), O14649; FluxOR fluorescence; stronger effect = lower value; B-score at 10 µM; 340,000 compounds, 0.84% hits;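 active means B-score under library mean minus 4 SD, starting fluorescence ratio at most library mean plus 5 SD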;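 further: more negative B-score means stronger inhibition of thallium flux through KCNK3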
KCNQ1 block: inhibitors of human KCNQ1 channel, primary screen, cell-based, thallium flux, high-throughput. CHO-K1 KCNQ1, FluxOR thallium flux fluorescence; stronger effect = higher value. Potassium voltage-gated channel subfamily KQT member 1 (Homo sapiens), P51787. 310,000 compounds, 1.3% hits. AID 2642, 2010. B-score at 10 µM;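 active means compounds whose thallium flux B-score, printed positive for inhibition, exceeds three library SD while starting fluorescence stays within three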;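 further: channel opened by potassium depolarization with thallium stimulus after 20 min compound exposure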
KCNK9 inh: KCNK9 potassium channel inhibitors, primary screen, HEK293 cells, thallium flux; 310,000 compounds, 1.2% hits; Potassium channel subfamily K member 9 (Homo sapiens), Q9NPC2; FluxOR thallium flux fluorescence; stronger effect = lower value; B-score at 10 µM;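 active means ratio B-score over 3 SD below the library mean, with starting fluorescence within 5 SD of its mean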;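 further: negative B-score means less thallium flux so channel inhibition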
KCNQ1 pot: potentiators or activators of KCNQ1 channel, primary screen, cell-based, thallium flux, high-throughput; CHO-K1 KCNQ1, thallium flux FluxOR fluorescence; stronger effect = higher value; 310,000 compounds, 0.35% hits; AID 2648, 2010; B-score at 10 µM;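 active means fluorescence ratio B-score, a plate-corrected score, at least three library SD, with initial intensity B-score within 5 SD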
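assay system = KCNQ1-transfected CHO-K1 cells | medium = assay buffer with matched DMSO | probe or stimulus = depolarizing K+/Tl+ stimulus, K2SO4 and Tl2SO4 each 12.5 mM in 5x stock | dosing = single dose | incubation = dye 90 min, compound 20 min, room temperature | detection = kinetic FluxOR fluorescence, 10 s baseline plus 110 s post-stimulus | evaluation = ratio B score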
hERG protect: hERG rescue from dofetilide block, primary screen, cell-based, CHO-hERG, FluxOR thallium flux, dofetilide IC70 | Voltage-gated inwardly rectifying potassium channel KCNH2 (Homo sapiens), Q12809 | dofetilide IC70 present | activation (rescue from dofetilide block), less the hit threshold, % at 10 µM | 310,000 compounds, 0.51% hits | AID 1511, 2009;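 active means activation above the mean of controls blocked by dofetilide plus 5 SD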;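 further: thallium influx through hERG after potassium depolarization seen as dye fluorescence rise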
Kir21 block: inhibitors of mouse Kir2.1 inward-rectifier potassium channel | Inward rectifier potassium channel 2 (Mus musculus), P35561 | HEK293-Kir2.1, FluxOR thallium flux fluorescence; stronger effect = lower value | B-score at 10 µM | 310,000 compounds, 0.85% hits | AID 1672, 2009;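 active means fluorescence ratio B-score at or below minus 3 SD of library scores, with starting-brightness B-score within 2 SD, cut at about -4.2 in these data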;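 further: channel flux triggered by added potassium and thallium sulfate stimulus; B-score of peak minus minimum fluorescence over baseline after thallium stimulus; more negative B-score means stronger Kir2.1 block with less thallium influx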
Target sequence (P35561 whole entry, looked up): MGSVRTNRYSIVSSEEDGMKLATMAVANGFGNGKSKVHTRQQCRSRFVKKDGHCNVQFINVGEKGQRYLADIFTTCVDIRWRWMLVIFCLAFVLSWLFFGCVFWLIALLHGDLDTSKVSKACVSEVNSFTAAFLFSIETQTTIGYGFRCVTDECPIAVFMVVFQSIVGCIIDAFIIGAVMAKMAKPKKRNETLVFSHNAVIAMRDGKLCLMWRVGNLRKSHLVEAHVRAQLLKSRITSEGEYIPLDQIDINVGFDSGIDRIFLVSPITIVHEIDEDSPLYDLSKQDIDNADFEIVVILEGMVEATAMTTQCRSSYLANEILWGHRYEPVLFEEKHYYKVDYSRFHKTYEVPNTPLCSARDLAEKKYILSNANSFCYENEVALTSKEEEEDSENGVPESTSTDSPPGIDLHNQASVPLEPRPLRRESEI
KCNK9 inh conf: KCNK9 potassium channel inhibitors, confirmation, HEK293 cells, thallium flux, duplicate | shares compounds with KCNK9 inh | FluxOR thallium flux fluorescence | inhibition, % at 10 µM | 4,900 compounds, 43% hits;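 active means thallium signal inhibited by more than 5 SD of the compound-free buffer control wells, on both duplicate plates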;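 further: 0% = assay buffer control wells without compound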
Kir2-1 spec: mouse Kir2.1 channel inhibition, confirmation, selectivity assay for KCNK9 modulator project, cell-based, HEK293, thallium flux; 4,900 compounds, 4% hits; shares compounds with KCNK9 inh; inhibition, % at 10 µM; AID 492993, 2010; Kir2.1 cells, FluxOR thallium flux fluorescence;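 active means thallium signal drop more than 5 SD beyond the mean of the no-compound control wells, seen in both duplicate plates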;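 further: signal is fluorescence rise after thallium addition divided by baseline fluorescence; plate controls were assay buffer only for no effect and full block by chlorpromazine control for full effect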
KCNK9 uninduced: thallium flux in non-induced HEK293 cells, confirmation, counter-screen for KCNK9 inhibitor project, cell-based, second counter screen, non-induced KCNK9-HEK293; shares compounds with KCNK9 inh; FluxOR thallium flux; inhibition, % at 10 µM; 4,900 compounds, 40% hits;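 active means thallium signal drop beyond 5 SD of the untreated control mean, on both duplicate plates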;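 further: plate controls were buffer only IC0 wells for no effect and SID17386958 at its maximal inhibitory level for full effect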
* = called active by the depositor; i = inactive; . = not tested or not shown; ! = not confirmed by another sample. Rows were chosen to be rich in hits. Some 3.7% of all compounds tested hit in one or more screens of this group.

SMILES | KCNK3 block | KCNQ1 block | KCNK9 inh | KCNQ1 pot | hERG protect | Kir21 block | KCNK9 inh conf | Kir2-1 spec | KCNK9 uninduced
O=C1C2C3C=CC(C4CC34)C2C(=O)N1c1ccc2c(c1)OCO2 (stereo not given) | i | i | i | i | -9 | -0.63 | . | . | .
COc1ccc(C(CNC(=O)C(CCSC)NC(=O)c2ccccc2Cl)N2CCCCC2)cc1 (stereo not given) | i | . | . | . | . | . | . | . | .
CSc1nnc(C)c(/C=C/NOCc2ccc(Cl)cc2)n1 | i | i | i | i | -6 | 0.26 | . | . | .
CC1(C)OC2OC3C(CNCCO)OC(c4ccccc4)OC3C2O1 (stereo not given) | i | . | . | . | . | . | . | . | .
Cc1ccccc1CN(C)CC(=O)Nc1ccccc1-c1ccccc1 | i | i | -10* | i | -8 | -5.6* | 71%* | 55%* | 42%*
Fc1ccc2c(c1)C1C=CCC1C(c1cc3c(cc1Br)OCO3)N2 (stereo not given) | i | i | -13* | i | -10 | 0.94 | 49%* | i | 48%*
Cc1sc(NC(=O)c2ccco2)c(C(=O)c2ccc(Cl)cc2)c1C | i | i | i | i | -9 | 1.3 | . | . | .
CC1(c2ccccc2)CC(C)(C)N2C(=O)C(=O)c3cccc1c32 (stereo not given) | i | i | i | i | -17 | -2.1 | i | i | i
CCN(Cc1nc2ccccc2c(=O)[nH]1)C(=O)COc1ccccc1Cc1ccccc1 | i | . | . | . | . | . | . | . | .
O=C(Nc1cccc(-c2csc(-c3ccccc3)n2)c1)c1cccs1 | i | i | -12* | i | -6 | 1.5 | 45%* | i | i
COc1cc(OC)nc(Oc2ccccc2C(=O)Oc2cccc(C)c2)n1 | i | i | -9.5* | i | 0 | -0.27 | 34%* | i | 36%*
CCCN(CC(=O)Nc1cccc(Br)c1)CC(=O)Nc1ccc(F)c(F)c1F | i | i | -15* | i | -4 | 1.6 | 72%* | i | 50%*
O=C1CCC2(CCCCC2)N1 | i | . | . | . | . | . | . | . | .
O=C1CSC(=S)N1 | i | i | i | i | -5 | 0.23 | . | . | .
COc1ccc(OC)c(NC(=S)N(CCc2c(C)[nH]c3ccccc23)Cc2cccs2)c1 | i | i | -9.1* | i | -8 | 0 | 32%* | i | 31%*
Cc1cc(C)n2c(Nc3ccc4c(c3)OCCO4)c(-c3ccccc3)nc2n1 | i | i | -11* | i | -18 | 0.18 | 39%* | i | 28%*
COCCN(C(=S)Nc1cc(C)cc(C)c1)C(C)c1cccs1 (stereo not given) | i | i | i | i | -4 | -0.8 | . | . | .
O=C(Nc1ccc(Cl)cc1C(=O)Nc1ccc(Br)cn1)c1ccco1 | i | i | -12* | i | -9 | 0.51 | 53%* | i | i
COc1cccc(C(=O)Nc2cc(Cl)c(O)c(Cl)c2)c1 | i | i | i | i | -5 | 1.2 | . | . | .
Cc1ccc(NCc2nc3ccccc3n2CCOc2ccccc2)cc1 | i | i | -12* | i | -7 | -0.23 | 40%* | i | 38%*
CCC1SC2=NC(C)=C(C(=O)OCC(C)C)C(/C=C/c3ccccc3OC)N2C1=O (stereo not given) | i | i | i | i | -15 | -2.1 | 32%* | i | 47%*
Cc1cc(C)cc(N(C(=O)CCC(=O)Nc2ccccn2)C(C(=O)NC(C)C)c2ccc(O)cc2)c1 (stereo not given) | . | i | i | i | -4 | -0.85 | . | . | .
Cc1ccc(NC2CCCN(C(=O)C3CCCC3)C2)cc1C (stereo not given) | i | i | i | i | -6 | -2.4 | i | i | i
CC(C)(C)NC(=O)Cn1nc(C(F)(F)F)c2c1CCCC2 | i | i | i | i | -5 | 1.2 | i | i | i
O=C(c1ccccc1)c1ncc[nH]1 | i | i | i | i | -4 | 0.75 | . | . | .
SMILES | KCNK3 block | KCNQ1 block | KCNK9 inh | KCNQ1 pot | hERG protect | Kir21 block | KCNK9 inh conf | Kir2-1 spec | KCNK9 uninduced
COc1ccc(/C=C2\SC(=S)N(CCC(=O)NCCCn3ccnc3)C2=O)cc1 | i | i | i | i | -13 | 0.48 | . | . | .
O=C(c1ccc(Cl)c(S(=O)(=O)N2CCCCCC2)c1)N1CCCC(C(F)(F)F)C1 (stereo not given) | i | i | i | i | -9 | 1.4 | i | i | i
Cc1ccc(C2CC(c3cccs3)=NN2C(=O)CCl)cc1 (stereo not given) | i | i | i | i | -2 | -4 | . | . | .
Cc1ccc(-c2[nH]c(-c3ccc(C(=O)O)cc3)nc2-c2ccccc2)cc1 | i | i | i | i | -12 | -2.8 | . | . | .
COc1ccc(/C=N\NC(=O)c2ccccc2F)cc1COc1ccc(F)cc1F | i | i | i | i | -10 | 1.1 | . | . | .
C=CCn1c(SCc2csc(C)n2)nc2sc3c(c2c1=O)CCC(C)C3 (stereo not given) | i | i | i | i | -14 | -0.12 | i | i | i
CCOc1ccc(CCNC(=O)CCOc2cc(C)ccc2C)cc1OCC | i | i | i | i | -4 | -5.1* | i | i | 34%*
CC(C)c1ccc(NC(=O)c2cccc(Br)c2)cc1 | i | i | -8.8* | i | -8 | -0.09 | 38%* | i | i
COc1ccc(-c2noc(CNC(=O)CCN3C(=O)[C@H]4CC=CC[C@H]4C3=O)n2)cc1 | i | i | i | i | -8 | -0.92 | . | . | .

Compound activity (PubChem)
